Measured values as given in ChEMBL document CHEMBL5034013, “Discovery of VNRX-7145 (VNRX-5236 Etzadroxil): An Orally Bioavailable β-Lactamase Inhibitor for Enterobacterales Expressing Ambler Class A, C, and D Enzymes” (J Med Chem, 2021).

How the values were obtained:
[1] = Oral bioavailability in rat at 10 mg/kg administered as cassette dose measured by UPLC-MS/MS; format: ADME, organism-based; conditions: in vivo
How it was run: (§1)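 Ester prodrugs are given to rats by oral gavage, some as a cassette with another ester. F is the percent absolute oral bioavailability of the parent, corrected for the MW difference between prodrug and parent.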

[2] = tested on: Escherichia coli; test: Antibacterial activity against Escherichia coli expressing CTX-M-15/TEM-1 assessed as concentration required to restore ceftibuten activity incubated for 16 to 20 hrs in presence of 1 ug/ml ceftibuten by broth microdilution method; format: functional; conditions: time 16-20 hrs
[3] = Inhibition of bacterial beta-lactamase OXA-48 using nitrocefin as substrate preincubated for 15 mins followed by substrate addition and measured after 10 mins by spectrophotometric analysis; set-up: species or system Bacteria
How it was run: (§2)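 IC50 is the mean of duplicate runs on separate days. A run was repeated automatically if it differed by more than 20% from the previous result.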

[4] = Inhibition of bacterial beta-lactamase KPC-2 using imipenem as substrate preincubated for 15 mins followed by substrate addition and measured after 10 mins by spectrophotometric analysis; set-up: species or system Bacteria; how it was run: as §2
[5] = Inhibition of bacterial beta-lactamase AmpC using nitrocefin as substrate preincubated for 15 mins followed by substrate addition and measured after 10 mins by spectrophotometric analysis; set-up: species or system Bacteria; how it was run: as §2
[6] = tested on: Klebsiella pneumoniae; test: Antibacterial activity against Klebsiella pneumoniae 156309 expressing SHV-11/TEM-1/KPC-2 assessed as concentration required to restore ceftibuten activity incubated for 16 to 20 hrs in presence of 1 ug/ml ceftibuten by broth microdilution method; format: functional; conditions: time 16-20 hrs
[7] = tested on: Klebsiella pneumoniae; test: Antibacterial activity against Klebsiella pneumoniae expressing OXA-48 assessed as concentration required to restore ceftibuten activity incubated for 16 to 20 hrs in presence of 1 ug/ml ceftibuten by broth microdilution method; format: functional; conditions: time 16-20 hrs
[8] = tested on: Klebsiella pneumoniae; test: Antibacterial activity against Klebsiella pneumoniae 196477 expressing AmpC/CMY-2/TEM-1/CTX-M-15 assessed as concentration required to restore ceftibuten activity incubated for 16 to 20 hrs in presence of 1 ug/ml ceftibuten by broth microdilution method; format: functional; conditions: time 16-20 hrs
[9] = Inhibition of bacterial beta-lactamase SHV-5 using cefotaxime as substrate preincubated for 15 mins followed by substrate addition and measured after 10 mins by spectrophotometric analysis; set-up: species or system Bacteria; how it was run: as §2
[10] = tested on: Klebsiella pneumoniae; test: Antibacterial activity against Klebsiella pneumoniae expressing SHV-12/TEM-1 assessed as concentration required to restore ceftibuten activity incubated for 16 to 20 hrs in presence of 1 ug/ml ceftibuten by broth microdilution method; format: functional; conditions: time 16-20 hrs
[11] = tested on: Escherichia coli; test: Antibacterial activity against Escherichia coli 786978 expressing KPC assessed as concentration required to restore ceftibuten activity incubated for 16 to 20 hrs in presence of 1 ug/ml ceftibuten by broth microdilution method; format: functional; conditions: time 16-20 hrs
[12] = tested on: Escherichia coli; test: Antibacterial activity against Escherichia coli J53 expressing SHV-5/TEM-1/AmpC assessed as concentration required to restore ceftibuten activity incubated for 16 to 20 hrs in presence of 1 ug/ml ceftibuten by broth microdilution method; format: functional; conditions: time 16-20 hrs
[13] = tested on: Escherichia coli; test: Antibacterial activity against Escherichia coli 664507 expressing OXA-48 assessed as concentration required to restore ceftibuten activity incubated for 16 to 20 hrs in presence of 1 ug/ml ceftibuten by broth microdilution method; format: functional; conditions: time 16-20 hrs
How it was run: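 Tested against a 25-strain challenge panel of clinical E. coli and K. pneumoniae isolates carrying ESBL (n = 5), KPC (n = 11), class C (n = 4) or OXA-48 (n = 5) β-lactamases. Ceftibuten was held at 1 μg/mL while the BLI concentration varied. The read-out was the BLI concentration that rescued ceftibuten activity.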

[14] = Oral bioavailability in rat at 3 mg/kg administered as cassette dose measured by UPLC-MS/MS; format: ADME, organism-based; conditions: in vivo; how it was run: as §1
[15] = 10 mg/kg, in the assay text read “measured” for “administered as cassette dose measured”

CCOC(C)(C)C(=O)OCOC(=O)c1cccc2c1OB(O)[C@@H](NC(=O)CC)C2
bioavailability [1]: 28%

CC(C)(C)C(=O)OCOC(=O)c1cccc2c1OB(O)[C@@H](NC(=O)CCC#N)C2
bioavailability [1, 15]: 20%

CCC(=O)N[C@H]1Cc2cccc(C(=O)OCOC(=O)OC3CCCC3)c2OB1O
bioavailability [1]: 24%

C#CCCC(=O)N[C@H]1Cc2cccc(C(=O)O)c2OB1O
Activity [2]: 0.25 µg/mL
IC50 [3]: 627 nM
IC50 [4]: 31 nM
IC50 [5]: 6 nM
Activity [6]: 2 µg/mL
Activity [7]: 4 µg/mL
Activity [8]: 0.06 µg/mL
IC50 [9]: 17 nM
Activity [10]: 0.06 µg/mL
Activity [11]: 1 µg/mL
Activity [12]: 1 µg/mL
Activity [13]: 0.5 µg/mL

CCCC(=O)N[C@H]1Cc2cccc(C(=O)O)c2OB1O
Activity [2]: 0.12 µg/mL
IC50 [3]: 426 nM
IC50 [4]: 93 nM
IC50 [5]: 9 nM
Activity [6]: 1 µg/mL
Activity [7]: 1 µg/mL
Activity [8]: 0.03 µg/mL
IC50 [9]: 36 nM
Activity [10]: 0.12 µg/mL
Activity [11]: 0.5 µg/mL
Activity [12]: 0.016 µg/mL
Activity [13]: 0.25 µg/mL

CCC(=O)N[C@H]1Cc2cccc(C(=O)OCOC(=O)C3CCCC3)c2OB1O
bioavailability [1]: 19%

NC(=O)CCC(=O)N[C@H]1Cc2cccc(C(=O)O)c2OB1O
Activity [2]: 0.12 µg/mL
IC50 [3]: 1790 nM
IC50 [4]: 69 nM
IC50 [5]: 6 nM
Activity [6]: 2 µg/mL
Activity [7]: 0.5 µg/mL
Activity [8]: 0.016 µg/mL
IC50 [9]: 514 nM
Activity [10]: 0.12 µg/mL
Activity [11]: 1 µg/mL
Activity [12]: 2 µg/mL
Activity [13]: 0.06 µg/mL

CC(C)(C)C(=O)OCOC(=O)c1cccc2c1OB(O)[C@@H](NC(=O)CCC(N)=O)C2
bioavailability [14]: < 5%

CCOC(=O)c1cccc2c1OB(O)[C@@H](NC(=O)CCNS(N)(=O)=O)C2
bioavailability [14]: < 5%

N#CCCC(=O)N[C@H]1Cc2cccc(C(=O)O)c2OB1O
Activity [2]: 0.12 µg/mL
IC50 [3]: 687 nM
IC50 [4]: 33 nM
IC50 [5]: 14 nM
Activity [6]: 2 µg/mL
Activity [7]: 2 µg/mL
Activity [8]: 0.03 µg/mL
IC50 [9]: 12 nM
Activity [10]: 0.06 µg/mL
Activity [11]: 0.5 µg/mL
Activity [12]: 0.03 µg/mL
Activity [13]: 0.12 µg/mL

O=C(CCC(F)(F)F)N[C@H]1Cc2cccc(C(=O)O)c2OB1O
Activity [2]: 1 µg/mL
IC50 [3]: 1620 nM
IC50 [4]: 43 nM
IC50 [5]: 9 nM
Activity [6]: 2 µg/mL
Activity [7]: 8 µg/mL
Activity [8]: 0.5 µg/mL
IC50 [9]: 8 nM
Activity [10]: 0.06 µg/mL
Activity [11]: 1 µg/mL
Activity [12]: 0.03 µg/mL
Activity [13]: 0.25 µg/mL

CCC(=O)N[C@H]1Cc2cccc(C(=O)OCOC(=O)OC(C)C)c2OB1O
bioavailability [1]: 23%

NS(=O)(=O)CCC(=O)N[C@H]1Cc2cccc(C(=O)O)c2OB1O
Activity [2]: 0.25 µg/mL
IC50 [3]: 8550 nM
IC50 [4]: 35 nM
IC50 [5]: 3 nM
Activity [6]: 2 µg/mL
Activity [7]: 2 µg/mL
Activity [8]: 0.03 µg/mL
IC50 [9]: 8 nM
Activity [10]: 0.06 µg/mL
Activity [11]: 1 µg/mL
Activity [12]: 0.12 µg/mL
Activity [13]: 0.12 µg/mL

CCC(=O)N[C@H]1Cc2cccc(C(=O)OCOC(=O)C(C)C)c2OB1O
bioavailability [1]: 38%

CC(F)(F)CCC(=O)N[C@H]1Cc2cccc(C(=O)O)c2OB1O
Activity [2]: 0.5 µg/mL
IC50 [3]: 2390 nM
IC50 [4]: 41 nM
IC50 [5]: 7 nM
Activity [6]: 4 µg/mL
Activity [7]: 4 µg/mL
Activity [8]: 0.12 µg/mL
Activity [10]: 0.03 µg/mL
Activity [11]: 1 µg/mL
Activity [12]: 0.03 µg/mL
Activity [13]: 0.25 µg/mL

CCOC(=O)c1cccc2c1OB(O)[C@@H](NC(=O)CC)C2
bioavailability [14]: < 5%

CCC(=O)N[C@H]1Cc2cccc(C(=O)OCOC(=O)OC(CC)CC)c2OB1O
bioavailability [1]: 33%

CC(=O)CCC(=O)N[C@H]1Cc2cccc(C(=O)OCOC(=O)C(C)(C)C)c2OB1O
bioavailability [1, 15]: 95%

CC(C)(C)C(=O)OCOC(=O)c1cccc2c1OB(O)[C@@H](NC(=O)CCNS(C)(=O)=O)C2
bioavailability [14]: < 5%

CS(=O)(=O)NCCC(=O)N[C@H]1Cc2cccc(C(=O)O)c2OB1O
Activity [2]: 0.12 µg/mL
IC50 [3]: 4670 nM
IC50 [4]: 28 nM
IC50 [5]: 5 nM
Activity [6]: 1 µg/mL
Activity [7]: 2 µg/mL
Activity [8]: 0.03 µg/mL
IC50 [9]: 12 nM
Activity [10]: 0.016 µg/mL
Activity [11]: 0.5 µg/mL
Activity [12]: 0.016 µg/mL
Activity [13]: 0.03 µg/mL

CCOC(=O)c1cccc2c1OB(O)[C@@H](NC(=O)CCC(N)=O)C2
bioavailability [14]: < 5%

CCCC(=O)N[C@H]1Cc2cccc(C(=O)OCOC(=O)C(C)(C)C)c2OB1O
F ([14]; 3 mg/kg): 31%

CCC(=O)N[C@H]1Cc2cccc(C(=O)OCOC(C)=O)c2OB1O
bioavailability [1]: 10%
